Results gathered from unrelated publications.

Structure (SMILES) | assay | system | setting | quantity | value
NC(=O)[C@@H]1CC(F)(F)CN1C(=O)c1ccc(N2CC(F)(F)C2)c(OCC2CC2)n1 | metabolic stability | human, hepatocytes | – | hepatocyte CLint | 14 µL/min/10⁶ cells
COc1ccnc(C(=O)N[C@H]2COC(=O)[C@H](Cc3ccccc3)[C@@H](OC(=O)C(C)C)[C@H](C)OC2=O)c1OCOC(=O)C(C)C | – | rat | oral | LD50 | > 2000 mg/kg
NCCCNCCCCNCCCNc1cc2nc(-c3ccccc3Cl)[nH]c(=O)c2cc1F | – | male Sprague-Dawley rat | oral | LD50 | > 1000 mg/kg
Nc1nc2[nH]cc(CCc3ccc(C(=O)N[C@@H](CCC(=O)O)C(=O)O)cc3)c2c(=O)[nH]1 | – | human, plasma | intravenous, 500 mg/m², patients | clearance | 81.7 mL/min
Cc1cc(C)nc(Nc2ncc(C(=O)NCCc3c(C)[nH]c4ccccc34)cn2)c1 | metabolic stability | rat, liver microsomes | 1 µM | microsomal CLint | 185 µL/min/mg
N=c1c2c(-c3ccccc3)c(-c3ccccc3)n(Cc3ccccc3)c2ncn1[C@H]1CC[C@H](O)CC1 | metabolic stability | Sprague-Dawley rat, hepatocytes | 1 µM | scaled CLint | 19 mL/min/kg
C[C@H]1COCCN1c1nc(NCc2cccnc2C(F)(F)F)c2cccnc2n1 | metabolic stability | rat, hepatocytes | – | hepatocyte CLint | 5 µL/min/10⁶ cells
Cc1c(C(=O)Nc2ccc(OC(F)(F)F)cc2)nc(-c2ccc(Cl)cc2Cl)n1-c1ccc(OS(=O)(=O)CCC(F)(F)F)cc1 | shake flask | aqueous buffer | pH 7.4 | logD | > 4
C=CCNc1c(O)cc2c(O)c1C[C@@H](C)C[C@H](OC)[C@H](O)[C@@H](C)/C=C(\C)[C@H](OC(N)=O)[C@@H](OC)/C=C\C=C(/C)C(=O)N2 | – | human, plasma | intravenous, 400 mg/m², patients, infusion | clearance | 1630 mL/min
